For orientation: Cmax means the peak of the concentration-time curve. As usually defined, the half-life is the time needed for the level to fall by half in the phase considered. As a reminder, the AUC(0-inf) is total exposure, with the tail of the curve extrapolated. A word on the IC50: it is the point on the concentration scale where inhibition reaches its midpoint. Usually bioavailability stands for the share of a dose that reaches the circulation, judged against a reference dose that is usually intravenous.

Where only a bound is given, the exact number is not on record here.

The nature of data set [1]: Cmax in cynomolgus monkey at 1 mg/kg, po administered as cassette dose by LC-MS/MS analysis. It counts as ADME, organism-based, Macaca fascicularis. Details: route oral, dose 1 mg/kg. To be noted: in vivo. In short, it runs like this: (§1)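 Cassette oral dosing, 1.0 mg/kg as a suspension in 0.5% methylcellulose, to fed cynomolgus monkeys. Plasma was obtained from blood, deproteinized with ice-cold acetonitrile containing internal standard, and measured by LC/MS/MS against a calibration curve using analyte/IS peak-area ratios. Values are means of three determinations.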

Data set [2] in a line: Fraction unbound in cynomolgus monkey plasma at 1 mg/kg, po administered as cassette dose incubated for 16 to 24 hrs by equilibrium dialysis based LC-MS analysis. It counts as ADME, organism-based, Macaca fascicularis. To be noted: in vivo, time 16-24 hrs. The essentials: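 Monkey plasma diluted with PBS and spiked with compound at 1 µM (final DMSO 0.05% v/v) was equilibrium-dialysed against PBS (membrane MWCO 12000–14000) for 16–24 h at 37 °C in a CO2 incubator. Both sides were deproteinized with acetonitrile containing IS and analysed by LC-MS/MS. Undiluted fu,p was calculated from the diluted value using the dilution factor.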

Data set [3] is described as follows: Half-life in cynomolgus monkey at 1 mg/kg, po administered as cassette dose by LC-MS/MS analysis. It counts as ADME, organism-based, Macaca fascicularis. To be noted: in vivo. The essentials:
as §1

Data set [4] in a line: AUC (0 to infinity) in cynomolgus monkey at 1 mg/kg, po administered as cassette dose by LC-MS/MS analysis. It counts as ADME, organism-based, Macaca fascicularis. Further details: time infinity, route oral, dose 1 mg/kg. As to conditions: in vivo. The essentials:
as §1

In the next data set the target is T1, Chemerin-like receptor 1 (Homo sapiens, UniProt Q99788).
T1 sequence (Q99788 whole entry): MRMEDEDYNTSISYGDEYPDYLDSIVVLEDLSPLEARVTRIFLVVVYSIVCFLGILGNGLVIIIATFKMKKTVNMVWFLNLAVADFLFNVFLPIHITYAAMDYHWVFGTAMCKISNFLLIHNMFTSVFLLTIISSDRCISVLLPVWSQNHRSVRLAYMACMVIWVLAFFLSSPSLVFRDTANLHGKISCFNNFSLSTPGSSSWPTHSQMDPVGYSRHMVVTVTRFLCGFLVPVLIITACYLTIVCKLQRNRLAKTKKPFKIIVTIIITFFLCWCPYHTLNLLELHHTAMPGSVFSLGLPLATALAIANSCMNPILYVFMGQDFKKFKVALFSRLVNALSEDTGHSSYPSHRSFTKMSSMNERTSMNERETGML
Briefly: Inhibition of chemR23 in human CAL1 cells assessed as inhibition of chemerin-induced intracellular calcium ion concentration preincubated for 45 mins followed by human chemerin addition by FDSS6000 analysis. Format: functional, cell-based.

A short description of data set [5]: Oral bioavailability in cynomolgus monkey at 1 mg/kg and 0.1 mg/kg, iv administered as cassette dose by LC-MS/MS analysis. As to conditions: in vivo. Format: ADME, organism-based, Macaca fascicularis. In short, it runs like this:
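Plasma was deproteinized with ice-cold acetonitrile containing internal standard and quantified by LC/MS/MS against a calibration curve from analyte/IS peak-area ratios. Values are means of three determinations.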

With `C[C@H](c1ccc(-c2cc(Cl)ccc2-c2nc(=O)o[nH]2)cc1)N(CC1CC1)c1nc2c(C(=O)O)cccc2o1`, the Cmax in data set [1] was found to be 518 ng/mL. Besides, in data set [2], the Fu is given as 0.0108 fraction (unitless). This molecule gave a half-life in data set [3] of 0.8 h. Moreover, in data set [4], the AUC(0-inf) amounted to 1300 ng·h/mL.

As to `CCCCN(c1nc2c(C(=O)NC)cccc2o1)[C@H](C)c1ccc(-c2ccccc2-c2nnn[nH]2)cc1`, the peak concentration (Cmax) in data set [1] is 9.74 ng/mL. In addition, the Fu in data set [2] is 0.0975 fraction (unitless). In data set [3], this molecule showed a half-life of 1.3 h. In data set [4], this molecule had an AUC(0-inf) of 25.7 ng·h/mL.

Consider `CCCCN(c1nc2c(-c3cccnc3)cccc2o1)[C@H](C)c1ccc(-c2ccccc2-c2nnn[nH]2)cc1`, for which, on Chemerin-like receptor 1, the IC50 is over 1000 nM.

Turning to `CCCCN(c1nc2c(NS(C)(=O)=O)cccc2o1)[C@H](C)c1ccc(-c2ccccc2-c2nnn[nH]2)cc1`, the IC50 at Chemerin-like receptor 1 turned out to be 14 nM. This molecule also yielded a Cmax in data set [1] of 26.5 ng/mL. Further, the Fu in data set [2] is reported as 0.0203 fraction (unitless). This molecule also showed a half-life in data set [3] of 4.7 h. Further, the AUC(0-inf) in data set [4] amounted to 73.8 ng·h/mL.

For the molecule `CCCCN(c1nc2c(C(=O)O)cccc2o1)[C@H](C)c1ccc(-c2cc(F)ccc2-c2nc(=O)o[nH]2)cc1`, on Chemerin-like receptor 1, the IC50 came out at 2.7 nM. The molecule also registered a Cmax in data set [1] of 610 ng/mL. For the same molecule, the Fu in data set [2] is 0.00736 fraction (unitless). This molecule had a half-life in data set [3] of 2.2 h. The AUC(0-inf) in data set [4] turned out to be 1630 ng·h/mL.

For `CCCCN(c1nc2ccccc2o1)[C@H](C)c1ccc(-c2cc(C(F)(F)F)ccc2-c2nnn[nH]2)cc1`, the 50% inhibitory concentration (IC50) at Chemerin-like receptor 1 is 1320 nM.

Regarding `CCCCN(c1nc2ccccc2o1)[C@H](C)c1ccc(-c2cc(C)ccc2-c2nnn[nH]2)cc1`, the IC50 at Chemerin-like receptor 1 worked out at 53 nM.

Consider `CCCCN(c1nc2ccccc2o1)[C@H](C)c1ccc(-c2cc(Cl)ccc2-c2nnn[nH]2)cc1`, for which the IC50 on Chemerin-like receptor 1 was 65 nM.

As for `CCCCN(c1nc2ccccc2o1)[C@H](C)c1ccc(-c2c(C)cccc2-c2nnn[nH]2)cc1`, the IC50 on Chemerin-like receptor 1 is 210 nM.

For the molecule `CCCCN(c1nc2c(CO)cccc2o1)[C@H](C)c1ccc(-c2ccccc2-c2nnn[nH]2)cc1`, at Chemerin-like receptor 1, the concentration for half-maximal inhibition (IC50) worked out at 24 nM. The peak level in data set [1] (Cmax) was 9.68 ng/mL. For the same molecule, in data set [2], the Fu was 0.112 fraction (unitless). The bioavailability in data set [5] was determined as 0.8%. The half-life in data set [3] was 1.6 h. In data set [4], this molecule displayed an AUC(0-inf) of 20 ng·h/mL.

With `CCCCN(c1nc2ccccc2o1)[C@H](C)c1ccc(-c2c(F)cccc2-c2nnn[nH]2)cc1`, the IC50 on Chemerin-like receptor 1 stood at 160 nM.

On to `C[C@H](c1ccc(-c2cc(F)ccc2-c2nc(=O)o[nH]2)cc1)N(CC1CC1)c1nc2c(C(=O)O)cccc2o1`, for which the IC50 on Chemerin-like receptor 1 amounted to 2.3 nM. For the same molecule, the Cmax in data set [1] turned out to be 1490 ng/mL. The Fu in data set [2] is 0.00977 fraction (unitless). For the same molecule, the bioavailability in data set [5] was 82%. In addition, the half-life in data set [3] is 4.1 h. The molecule also yielded an AUC(0-inf) in data set [4] of 4410 ng·h/mL.

On to `CCCCN(c1nc2ccccc2o1)[C@H](C)c1ccc(-c2ccc(OC)cc2-c2nnn[nH]2)cc1`, for which the IC50 on Chemerin-like receptor 1 was found to be 3000 nM.

As for `CCCCN(c1nc2ccccc2o1)[C@H](C)c1ccc(-c2ccc(C)cc2-c2nnn[nH]2)cc1`, the IC50 at Chemerin-like receptor 1 was 2100 nM.

For the molecule `CCCCN(c1nc2c(COC)cccc2o1)[C@H](C)c1ccc(-c2ccccc2-c2nnn[nH]2)cc1`, the 50% inhibitory concentration (IC50) on Chemerin-like receptor 1 was found to be 29 nM.

As to `CCCCN(c1nc2c(C(=O)NS(C)(=O)=O)cccc2o1)[C@H](C)c1ccc(-c2ccccc2-c2nnn[nH]2)cc1`, on Chemerin-like receptor 1, the IC50 turned out to be 14 nM. The molecule further registered a Cmax in data set [1] of 22.6 ng/mL. In addition, in data set [2], the Fu was 0.103 fraction (unitless). Also, in data set [3], the half-life is 2.7 h. Besides, in data set [4], the AUC(0-inf) amounted to 22.2 ng·h/mL.

`CCCCN(c1nc2ccccc2o1)[C@H](C)c1ccc(-c2ccc(Cl)cc2-c2nnn[nH]2)cc1`: on Chemerin-like receptor 1, the IC50 is over 3000 nM.

Turning to `CCCCN(c1nc2ccccc2o1)[C@H](C)c1ccc(-c2ccc(C(F)(F)F)cc2-c2nnn[nH]2)cc1`, the IC50 at Chemerin-like receptor 1 was over 3000 nM.

In data set [1], `CCCCN(c1nc2c(-c3ccccn3)cccc2o1)[C@H](C)c1ccc(-c2ccccc2-c2nnn[nH]2)cc1` showed a Cmax of 64 ng/mL. The Fu in data set [2] is 0.129 fraction (unitless). In data set [3], this molecule gave a half-life of 5.9 h. The molecule also showed an AUC(0-inf) in data set [4] of 248 ng·h/mL.

Take `CCCCN(c1nc2c(NC(C)=O)cccc2o1)[C@H](C)c1ccc(-c2ccccc2-c2nnn[nH]2)cc1`: the IC50 on Chemerin-like receptor 1 turned out to be 22 nM. The molecule also came in with a Cmax in data set [1] of 13.2 ng/mL. Further, in data set [2], the Fu is 0.102 fraction (unitless). The molecule also showed a half-life in data set [3] of 2.2 h. Moreover, the AUC(0-inf) in data set [4] amounted to 41.6 ng·h/mL.

As for `CCCCN(c1nc2c(-c3cccn3C)cccc2o1)[C@H](C)c1ccc(-c2ccccc2-c2nnn[nH]2)cc1`, the IC50 on Chemerin-like receptor 1 was 130 nM.

For the molecule `CCCCN(c1nc2c(C(=O)O)cccc2o1)[C@H](C)c1ccc(-c2ccccc2-c2nnn[nH]2)cc1`, on Chemerin-like receptor 1, the IC50 was 17 nM. In data set [1], the Cmax is 115 ng/mL. Besides, the Fu in data set [2] is 0.0285 fraction (unitless). This molecule displayed a bioavailability in data set [5] of 8.2%. The same molecule had a half-life in data set [3] of 3.7 h. For the same molecule, the area under the curve AUC(0-inf) in data set [4] came to 429 ng·h/mL.

For `CCCCN(c1nc2ccccc2o1)[C@H](C)c1ccc(-c2ccccc2-c2nnn[nH]2)cc1`, the concentration in data set [1] peaked (Cmax) at 12.8 ng/mL. In addition, the Fu in data set [2] is recorded as 0.0713 fraction (unitless). This molecule also had a bioavailability in data set [5] of 1.8%. Further, the half-life in data set [3] is 3.2 h. Besides, the AUC(0-inf) in data set [4] amounted to 44.3 ng·h/mL.

With `CCCCN(c1nc2c(-n3cccn3)cccc2o1)[C@H](C)c1ccc(-c2ccccc2-c2nnn[nH]2)cc1`, at Chemerin-like receptor 1, the IC50 was determined as 330 nM.

`CCCCN(c1nc2c(-c3nccn3C)cccc2o1)[C@H](C)c1ccc(-c2ccccc2-c2nnn[nH]2)cc1` came in with a Cmax in data set [1] of 79.9 ng/mL. In data set [2], the Fu is on record as 0.299 fraction (unitless). The same molecule gave a bioavailability in data set [5] of 7.5%. For the same molecule, the half-life in data set [3] was 3.9 h. This molecule also showed an AUC(0-inf) in data set [4] of 152 ng·h/mL.

Consider `CCCCN(c1nc2ccccc2o1)[C@H](C)c1ccc(-c2cc(F)ccc2-c2nnn[nH]2)cc1`, for which, at Chemerin-like receptor 1, the half-maximal inhibitory concentration (IC50) came to 75 nM.

As to `C[C@H](c1ccc(-c2ccccc2-c2nc(=O)o[nH]2)cc1)N(CC1CC1)c1nc2c(C(=O)O)cccc2o1`, the IC50 on Chemerin-like receptor 1 is 11 nM. For the same molecule, in data set [1], the Cmax was found to be 3830 ng/mL. The Fu in data set [2] is 0.00851 fraction (unitless). Further, the bioavailability in data set [5] was determined as 60%. In addition, in data set [3], the half-life is 2.6 h. This molecule also returned an AUC(0-inf) in data set [4] of 11600 ng·h/mL.

In the case of `CCCCN(c1nc2c(C(=O)N(C)C)cccc2o1)[C@H](C)c1ccc(-c2ccccc2-c2nnn[nH]2)cc1`, the IC50 on Chemerin-like receptor 1 is 13 nM. Also, in data set [1], the peak level (Cmax) was 27.5 ng/mL. The Fu in data set [2] was 0.411 fraction (unitless). In addition, in data set [5], the bioavailability stood at 6.7%. For the same molecule, the half-life in data set [3] was 3.2 h. This molecule also returned an AUC(0-inf) in data set [4] of 104 ng·h/mL.

In the case of `CCCCN(c1nc2c(-c3ccncc3)cccc2o1)[C@H](C)c1ccc(-c2ccccc2-c2nnn[nH]2)cc1`, the IC50 at Chemerin-like receptor 1 worked out at 300 nM.

The values above are taken from ChEMBL document CHEMBL4725330, “The design, synthesis and evaluation of 2-aminobenzoxazole analogues as potent and orally efficacious ChemR23 inhibitors” (Bioorg Med Chem, 2020).
